Measurements gathered from unrelated publications.
Protocols differ between the studies behind these lines.
Target: Voltage-gated inwardly rectifying potassium channel KCNH2 (KCNH2, Homo sapiens, UniProt Q12809)

SMILES | test | test system | setting | quantity | result
CCCN1CCCC[C@H]1C(=O)Nc1c(C)cccc1C | ion current, inhibitor, patch clamp |  | 100 µM | inhibition | 82.3%
CC(C)(C)c1sc2ncnc(Oc3c(F)cccc3OC(F)(F)F)c2c1-c1ccc(Cl)cc1 | ligand displacement, radioligand |  | 10 µM | inhibition | > 50%
Cn1cc2c(C(=O)O)ccc(NS(=O)(=O)c3ccc(OCC4CCC4)c(Cl)c3)c2n1 | ion current |  |  | IC50 | > 10 µM
NC/C(=C\F)COc1cccc(Cn2c(=S)[nH]c(=O)c3[nH]cnc32)c1 | ion current, inhibitor |  | 10 µM | inhibition | 3.8%
COC1=CC(c2ccc[nH]2)=N/C1=C\c1[nH]c(Cc2ccc(OC(F)(F)F)cc2)cc1Cc1ccc(OC(F)(F)F)cc1 | ion current, inhibitor, patch clamp |  | 50 µM | inhibition | 26.6%
CCOC(=O)C1=C(CN2CCC[C@@H]2C(=O)Nc2ccc(B(O)O)cc2)NC(c2nccs2)=N[C@H]1c1ccc(F)cc1Br | ion current, inhibitor, patch clamp | HEK293 | 1 µM, pH 7.4 | inhibition | 14.6%
CC(=O)N1CCC(C(=O)N2CCN3C(=O)c4cc(-c5ccccc5)ccc4NC(=O)C3C2)CC1 (stereo not drawn) | ion current, inhibitor, patch clamp | HEK293 | 10 µM | inhibition | 4%
COc1cc(N)c(Cl)cc1C(=O)NC1CCN(CCCOc2ccc(F)cc2)CC1OC (stereo not drawn) | ion current, inhibitor, patch clamp | HEK293 | 100 pM, pH 7.4 | inhibition | 3.11%
CN1C[C@H](COc2nccc3c(NCc4ccco4)cc(Cl)nc23)OC1=O | ion current, inhibitor | HEK293 | 30 µM | inhibition | 37.1%
